Inconclusive results are not listed.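 Rule for the calls, unless noted: active = viability increase at or above a cutoff of the median across tested compounds plus 3 SD (cut at about 8.5% in these data, passing the limit was not always enough); inconclusive = some gains above the cutoff, reason not given; inactive = the rest.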
Assays:
[1] = S. cerevisiae growth inhibition in permissive medium (OD615), pilot counter-assay for S. cerevisiae lifespan shortening project, permissive growth control (AID 705;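 active = growth inhibition above 25% in both replicates, a cutoff set 3 SD above the mean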); settings: OD615, 24 h, at 10 µM, hits give high values
Summary of the method: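 Timing: 24 h exposure, 30 °C / Material: Saccharomyces cerevisiae strain carrying genetically modified DeaD replicative-lifespan system / Signal: OD at 615 nm / Compound: 10 µM single dose, 0.25% DMSO / Medium: SC raffinose/galactose permissive medium / Evaluation: reduction in yeast growth (OD615)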

[2] = S. cerevisiae growth inhibition in restrictive medium, OD615, pilot screen, restrictive growth control, yeast lifespan reduction project (AID 706;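 active = growth inhibition above a set limit, 3 SD over mean compound inhibition, in both replicates, cut at about 43% in these data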;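 note: modified DeaD lifespan yeast strain shifted to restrictive glucose medium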); settings: OD615, 48 h, at 10 µM, hits give high values
Summary of the method: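 System: Engineered S. cerevisiae DeaD strain | Detection: OD615 | Buffer or medium: CSMM-D glucose medium | Doses: 10 µM compound, 0.25% DMSO | Timing: 4 h pre-growth plus 48 h compound exposure, 30 °C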

[3] = doxorubicin toxicity protection in MRP-1 cells – H69AR cells, CellTiter-Glo, duplicate, MRP-1 activator project, pilot screen (AID 807); settings: H69AR viability with doxorubicin, CellTiter-Glo luminescence; at 10 µM; hits give high values;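 note: compound pretreatment 18-22 h then 72 h combined with doxorubicin; 0% = doxorubicin alone and 100% = vehicle without doxorubicin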
[4] = viability of HCT116 without oncogenic beta-catenin – human colon tumor cells, pilot screen (AID 823;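 active = cell viability at or below a set limit in both duplicate runs, the limit being the all-compound median minus 4 SD, cut at about 23% in these data, passing the limit was not always enough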;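 note: 0% = wells killed by 20 µM Hyamine and 100% = untreated DMSO cell wells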); settings: HCT116 beta-catenin knockout viability, CellTiter-Glo, 60 h; at 10 µM; hits give low values
[5] = RAM pathway blockade in budding yeast – dse1pr::URA3 reporter, 5-FOA selection, pilot screen (AID 869;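 active = inhibition over a set limit, the all-compound mean plus 3 SD, in both replicate runs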;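 note: 0% = DMSO wells with no growth and 100% = 10 µM 1-NA-PP1 with full growth; RAM network block rescues cells from 5-FOA so hits raise OD615 growth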); settings: S. cerevisiae dse1pr::URA3 5-FOA growth, OD615, 2 d; at 10 µM; hits give high values; strain carries analog-sensitive mutant Cbk1 kinase
[6] = viability of PTEN-null HCT116 cells – cell-based, HCT116 clonal line, CellTiter-Glo, pilot screen (AID 824;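 active = viability at or below 27.92% in each of two runs, the all-compound median minus 4 SD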;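 note: 0% = 20 µM Hyamine control and 100% = vehicle cell control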); settings: HCT116 PTEN-deleted viability, 60 h, at 10 µM, hits give low values

Cc1c(C(=O)NCc2cccs2)oc2ccc(S(=O)(=O)N3CCOCC3)cc12
inactive: growth inhibition [1] -0.625% | growth inhibition [2] -4.37% | viability increase [3] -4.32% | viability [4] 79.6% | inhibition [5] 0.46%

CCC1(C)Cc2ccccc2-c2nc3n(c(=O)c21)CCCCC3 (stereo unspecified)
inactive: growth inhibition [1] -8.71% | growth inhibition [2] -14.2% | viability increase [3] -1.36% | viability [4] 88.1% | inhibition [5] 4.02%

COc1ccccc1OCCSc1nnnn1-c1ccc(C)cc1
inactive: growth inhibition [1] -13.8% | growth inhibition [2] -6.1% | viability increase [3] 0.71% | viability [4] 79.5% | viability [6] 78.7% | inhibition [5] 2.32%
